The list is not random: actives were taken first. Their share in the collection is about 3.7%.
Kir21 inh: inhibitors of mouse Kir2.1 inward-rectifier potassium channel; P35561; AID 1672; HEK293-Kir2.1, FluxOR thallium flux fluorescence; hits give low values; B-score at 10 µM; hit rate 0.85% among 310,000;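 active = fluorescence ratio B-score at or below minus 3 SD of library scores, with starting-brightness B-score within 2 SD, cut at about -4.2 in these data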;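 also: channel flux triggered by added potassium and thallium sulfate stimulus; B-score of peak minus minimum fluorescence over baseline after thallium stimulus; more negative B-score means stronger Kir2.1 block with less thallium influx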
KCNK9 block: inhibitors of human KCNK9 two-pore domain potassium channel; hit rate 1.2% among 310,000; B-score at 10 µM; HEK293 KCNK9, FluxOR thallium flux fluorescence; hits give low values; Q9NPC2; AID 488922;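 active = ratio B-score over 3 SD below the library mean, with starting fluorescence within 5 SD of its mean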;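 also: negative B-score means less thallium flux so channel inhibition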
hERG rescue: compounds protecting human hERG from proarrhythmic drug block; Q12809; CHO-hERG, FluxOR thallium flux, dofetilide IC70 present; activation (rescue from dofetilide block), less the hit threshold, % at 10 µM; hit rate 0.51% among 310,000; AID 1511;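 active = activation above the mean of controls blocked by dofetilide plus 5 SD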;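 also: thallium influx through hERG after potassium depolarization seen as dye fluorescence rise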
Target sequence (Q12809 whole entry, looked up): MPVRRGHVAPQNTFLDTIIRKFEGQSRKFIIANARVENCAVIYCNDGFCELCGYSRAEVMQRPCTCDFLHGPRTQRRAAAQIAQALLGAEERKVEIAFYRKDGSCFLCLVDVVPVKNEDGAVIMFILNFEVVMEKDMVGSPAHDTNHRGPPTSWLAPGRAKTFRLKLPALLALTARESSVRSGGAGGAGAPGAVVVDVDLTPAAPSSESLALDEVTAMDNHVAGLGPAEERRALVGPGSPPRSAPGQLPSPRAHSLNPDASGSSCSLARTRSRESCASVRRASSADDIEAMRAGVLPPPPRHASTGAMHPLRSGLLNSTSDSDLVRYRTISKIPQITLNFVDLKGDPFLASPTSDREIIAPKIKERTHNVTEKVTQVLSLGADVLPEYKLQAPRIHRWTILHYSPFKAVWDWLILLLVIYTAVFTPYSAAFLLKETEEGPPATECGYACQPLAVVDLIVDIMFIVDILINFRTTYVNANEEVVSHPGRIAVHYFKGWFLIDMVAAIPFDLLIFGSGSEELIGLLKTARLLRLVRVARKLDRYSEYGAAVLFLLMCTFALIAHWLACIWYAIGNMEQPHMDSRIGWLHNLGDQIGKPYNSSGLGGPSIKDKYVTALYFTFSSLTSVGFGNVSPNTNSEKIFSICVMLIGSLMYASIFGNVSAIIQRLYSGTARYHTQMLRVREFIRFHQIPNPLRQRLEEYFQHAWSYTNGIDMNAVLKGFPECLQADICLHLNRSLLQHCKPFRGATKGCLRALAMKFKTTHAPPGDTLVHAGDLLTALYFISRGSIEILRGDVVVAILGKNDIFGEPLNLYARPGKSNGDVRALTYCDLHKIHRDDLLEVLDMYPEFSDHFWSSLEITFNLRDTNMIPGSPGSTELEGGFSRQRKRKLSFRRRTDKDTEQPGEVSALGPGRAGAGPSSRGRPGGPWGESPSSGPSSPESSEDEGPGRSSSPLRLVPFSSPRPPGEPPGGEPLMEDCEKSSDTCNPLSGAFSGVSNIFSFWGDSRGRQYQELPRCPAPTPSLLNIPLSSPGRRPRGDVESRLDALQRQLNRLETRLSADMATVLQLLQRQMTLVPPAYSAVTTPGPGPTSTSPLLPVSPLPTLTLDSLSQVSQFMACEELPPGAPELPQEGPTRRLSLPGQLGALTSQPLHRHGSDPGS
KCNQ1 block: inhibitors of human KCNQ1 potassium channel | P51787 | CHO-K1 KCNQ1, FluxOR thallium flux fluorescence; hits give high values | B-score at 10 µM | hit rate 1.3% among 310,000;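 active = compounds whose thallium flux B-score, printed positive for inhibition, exceeds three library SD while starting fluorescence stays within three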;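 also: channel opened by potassium depolarization with thallium stimulus after 20 min compound exposure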
KCNK3 block: human KCNK3 channel inhibition, primary screen. CHO-KCNK3 thallium flux, FluxOR fluorescence; hits give low values. B-score at 10 µM. hit rate 0.84% among 340,000;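 active = B-score under library mean minus 4 SD, starting fluorescence ratio at most library mean plus 5 SD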;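 also: more negative B-score means stronger inhibition of thallium flux through KCNK3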
KCNQ1 act: human KCNQ1 channel potentiation or activation | P51787 | CHO-K1 KCNQ1, thallium flux FluxOR fluorescence; hits give high values | B-score at 10 µM | hit rate 0.35% among 310,000 | AID 2648;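 active = fluorescence ratio B-score, a plate-corrected score, at least three library SD, with initial intensity B-score within 5 SD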
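Test system: CHO-K1 cells stably expressing KCNQ1 / Medium: assay buffer / Also added: depolarizing K+/Tl+ stimulus, K2SO4 and Tl2SO4 each 12.5 mM in 5x stock / Incubation: 90 min dye loading and 20 min compound exposure, both at room temperature / Signal: thallium influx via FluxOR fluorescence, kinetic imaging / Evaluation: B score of baseline-normalized fluorescence ratio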
Large screens that a line does not name were inactive.

C#CCNC(=O)C1=C[C@@H](c2ccc(Br)cc2)C[C@@H](OCc2ccc(CO)cc2)O1	none
CCCc1cc2c(-c3ccccc3)cc(=O)oc2cc1OCc1ccc(C(=O)O)o1	KCNQ1 act 9
CCN(CC)CC(=O)Nc1sc(C)c(C)c1C(=O)c1ccc(C)cc1	KCNQ1 block 6
COc1ccc([N+](=O)[O-])cc1NC(=O)CCS(=O)(=O)c1ccc(Br)cc1	none
CC(=O)N1CCN(c2ccc(Oc3ccc([N+](=O)[O-])c(C(F)(F)F)c3)cc2)CC1	KCNQ1 block 11
Cc1onc(-c2ccccc2Cl)c1C(=O)Nc1nnc(-c2ccc(Br)cc2)s1	KCNQ1 block 8
O=C(COC(=O)COc1ccccc1Cl)Nc1ccccc1OC(F)F	hERG rescue 4.9
CC(=O)Nc1nc(S(=O)(=O)c2ccc(C)cc2)c(Cl)s1	none
c1ccc(CSc2snnc2-c2ccccc2)cc1	none
O=C(N[C@H]1CCC(=O)N(CCSc2ccc(Br)cc2)CC1)OCc1ccccc1	none (no result: Kir21 inh, KCNK9 block, hERG rescue, KCNQ1 block, KCNQ1 act)
O=C(NC1CCCC1)C(=O)N(Cc1cccnc1)C(C(=O)NC1CCCC1)c1ccco1 (stereo not drawn)	none
CCC(C)(C)n1nnnc1C(c1ccncc1)N1CCN(c2cccc(OC)c2)CC1 (stereo not drawn)	none
CC[C@@]1(C(=O)OC)N[C@H](CN(C)C(=O)Nc2ccc(C(F)(F)F)cc2)[C@@H]2C(=O)N(C)C(=O)[C@@H]21	none (no result: Kir21 inh, KCNK9 block, hERG rescue, KCNQ1 block, KCNQ1 act)
N#CC1=C(N)Oc2cc(O)c(Cl)cc2C1c1ccccc1F (stereo not drawn)	KCNQ1 block 14
CCn1c(SCC(=O)N/N=C/c2cccs2)nc2ccccc21	Kir21 inh -4.8
c1cncc(-c2nn[nH]n2)c1	hERG rescue 7.5
Cc1ccc(C)c(N2CCN(C(=O)c3ccc(Cn4c(=O)[nH]c5ccccc5c4=O)cc3)CC2)c1	none
CCOC(=O)C(CSCC(=O)c1ccc(Cl)cc1)NC(=O)OC(C)(C)C (stereo not drawn)	Kir21 inh -5.7
COc1ccccc1OCCSc1nc2ccccc2n1CC(N)=O	none
O=C(NCC1CCCO1)c1ccc(NC(=O)c2ccc([N+](=O)[O-])cc2)cc1 (stereo not drawn)	none
CCOC(=O)C(C#N)C(Cc1ccccc1)c1ccco1 (stereo not drawn)	Kir21 inh -4.67
CCNC(=O)NC(=O)C(C)OC(=O)C(C)(C)Oc1ccc(Cl)cc1 (stereo not drawn)	Kir21 inh -5.31
COC(=O)c1cc(OCC(=O)Nc2ccc3c(c2)CCC3)cc(C(=O)OC)c1	none (no result: Kir21 inh, KCNK9 block, hERG rescue, KCNQ1 block, KCNQ1 act)
C=C1C(=O)O[C@@]23[C@H]1CC[C@@H](C)[C@@H]2CC[C@@]1(C)O[C@@H]31	none (no result: Kir21 inh, KCNK9 block, hERG rescue, KCNQ1 block, KCNQ1 act)
CN(CC1CCN(CCc2cccc(C(F)(F)F)c2)CC1)C(=O)c1ccccc1	none
COc1ccc(-c2nc(-c3ccccc3)c(-c3cc([N+](=O)[O-])ccc3C)[nH]2)cc1O	KCNK9 block -10, KCNQ1 block 7
CC(C)Cn1c(-c2cccs2)nc2ccccc21	Kir21 inh -4.5
CN(Cc1ccccc1)C1CCN(Cc2ccccc2[N+](=O)[O-])CC1	hERG rescue 9.8
OCC1(CCOc2ccccc2)CCN(Cc2cc(Cl)ccc2O)CC1	Kir21 inh -4.63
CCOc1ccccc1N1CCN(C2=C(NS(=O)(=O)c3cccs3)C(=O)c3ccccc3C2=O)CC1	KCNK9 block -6.62
O=C(Nc1ccc(Cl)cc1)N(C1=NCCC1)c1ccc(OC(F)F)cc1	KCNQ1 block 6
COc1ccc(C(=O)Nc2ccc(N3CCCCCC3)cc2)cc1S(=O)(=O)N1CCOCC1	none (no result: Kir21 inh, KCNK9 block, hERG rescue, KCNQ1 block, KCNQ1 act)
O=C(CCc1ccccc1)NNC(=O)COc1ccccc1Cl	none
CC(Cc1ccccc1)NC(=S)CN1CCCC1=S (stereo not drawn)	Kir21 inh -4.59
CCN(CC)Cc1ccccc1CNC(=O)c1cccc(S(=O)(=O)Nc2ccc3c(c2)OCO3)c1	KCNK3 block -9.3 (no result: Kir21 inh, KCNK9 block, hERG rescue, KCNQ1 block, KCNQ1 act)
CCOC(=O)C1=C(Cn2cnc3ccccc32)NC(=O)NC1c1cc(C)ccc1C (stereo not drawn)	hERG rescue 13.1
CNC(=O)NC(=O)COC(=O)c1ccccc1OCc1ccccc1	hERG rescue 8.3
O=C1c2ccccc2C(Nc2ccc(S(=O)(=O)N3CCCCCC3)cc2)N1Cc1ccco1 (stereo not drawn)	KCNK3 block -8.7
Nc1c(C(=O)c2ccccc2)oc2ccccc12	none
CCCCCn1c(NC(=O)c2ccco2)c(S(=O)(=O)c2ccc(C)cc2)c2nc3ccccc3nc21	KCNQ1 block 10
O=C(COC(=O)CN1C(=O)c2ccccc2C1=O)NC1CCCCC1	none
C=CC[C@H](CC(=O)NCCO)C(=O)N[C@H](COC(=O)[C@H](CC=C)CC(=O)OC(C)(C)C)Cc1c[nH]c2ccccc12	none (no result: Kir21 inh, KCNK9 block, hERG rescue, KCNQ1 block, KCNQ1 act)
O=C(NCCN1CCOCC1)c1cccc(S(=O)(=O)N2CCCC2)c1	none
CN1CCN(C2=Cc3ccccc3Sc3cc(F)c(F)cc32)CC1	Kir21 inh -4.4
C#CCN1[C@@H]2CCN(C2)c2cc(Br)ccc2S1(=O)=O	none (no result: Kir21 inh, KCNK9 block, hERG rescue, KCNQ1 block, KCNQ1 act)
COc1ccc2c(c1)O[C@@H](c1cccc(C(F)(F)F)c1)[C@H](OC(=O)NCCc1ccc(OC)c(OC)c1)C2=O	hERG rescue 8.4, KCNQ1 act 8 (no result: KCNK3 block)
NCCSc1c(-c2ccc(Cl)cc2)[nH]c2ccccc12	Kir21 inh -9.9, KCNK9 block -7.3
CCN(CC)CCN(C(=O)c1ccc(Br)s1)c1nc2cc3c(cc2s1)OCCO3	none
CCCN(CC(=O)Nc1cc(Cl)ccc1Cl)C(=O)/C=C/c1cc(OC)ccc1OC	KCNK3 block -8.7 (no result: Kir21 inh, KCNK9 block, hERG rescue, KCNQ1 block, KCNQ1 act)
CC1=CC(C)(C)NC(=S)N1c1ccc(C)c(C)c1	none
O=C(O)C(Cc1c[nH]c2ccccc12)NS(=O)(=O)c1ccc(Cl)c(C(F)(F)F)c1 (stereo not drawn)	none
CC(Oc1cccc2ccccc12)C(=O)N/N=C/c1cccnc1 (stereo not drawn)	none
Cc1ccccc1OCC(=O)Nc1ccccc1N1CCOCC1	Kir21 inh -7.9
CCC(C)NC(=S)N1CCN(C(c2ccccc2)c2ccccc2)CC1 (stereo not drawn)	KCNK9 block -7.66
O=C(Nc1ccc(C(F)(F)F)cc1)c1ccccc1Br	none
COc1ccccc1C(=O)NC(=O)COC(=O)c1ccc(C)o1	none
Cc1cccc(-c2nnc(-c3cccc4ccccc34)o2)c1	KCNK3 block -9.5 (no result: Kir21 inh, KCNK9 block, hERG rescue, KCNQ1 block, KCNQ1 act)
CCOc1ccccc1NC(=O)CN1CCN(Cc2ccccc2)CC1	none
COc1ccc(C(CC(=O)Nc2cc(C)ccn2)N2Cc3ccccc3C2=O)cc1 (stereo not drawn)	none
Clc1ccc(CSc2nnc(CNc3cccc(Cl)c3)o2)cc1	KCNQ1 block 6
